The list is not random: actives were taken first. Their share in the collection is about 2.3%.
TAAR1 ag = human TAAR1 agonists, primary screen, Fluo-8 calcium fluorescence, CHO RD-HGA16 cells; Trace amine-associated receptor 1 (Homo sapiens), Q96RJ0; vehicle wells 0%, saturating PEA agonist 100%; AID 624467, 2012; actives 0.99% (n = 360,000); activation, % at 3 µM;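 active = activation above the mean activation of all test compounds in the run plus 3 SD, cut at about 38% in these data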
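System: CHO-derived RD-HGA16 cells with stable Gα16 and human TAAR1 / Times: 17-24 h plating, Fluo-8 75 min 37 °C, 30 min RT / Technique: calcium-sensitive Fluo-8 signal, excitation 470-495, emission 515-575 nm / Measure: % activation relative to PEA EC100 response / Benchmarks: DMSO and PEA EC100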
OXTR agonist = human OXTR agonists, primary screen, fluorescence, CHO-OTR cells, Fluo-8 calcium; Oxytocin receptor (Homo sapiens), P30559; Fluo-8 calcium fluorescence; normalized: DMSO 0%, oxytocin 100%; activation, % at 3 µM; actives 0.32% (n = 320,000); AID 2435, 2010;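 active = activation above the mean of all tested compounds plus 3 SD, cutoff set per screening run, cut at about 20% in these data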;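 also: peak over basal fluorescence ratio from a 100 s FLIPR kinetic read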
Target sequence (P30559 whole entry, looked up): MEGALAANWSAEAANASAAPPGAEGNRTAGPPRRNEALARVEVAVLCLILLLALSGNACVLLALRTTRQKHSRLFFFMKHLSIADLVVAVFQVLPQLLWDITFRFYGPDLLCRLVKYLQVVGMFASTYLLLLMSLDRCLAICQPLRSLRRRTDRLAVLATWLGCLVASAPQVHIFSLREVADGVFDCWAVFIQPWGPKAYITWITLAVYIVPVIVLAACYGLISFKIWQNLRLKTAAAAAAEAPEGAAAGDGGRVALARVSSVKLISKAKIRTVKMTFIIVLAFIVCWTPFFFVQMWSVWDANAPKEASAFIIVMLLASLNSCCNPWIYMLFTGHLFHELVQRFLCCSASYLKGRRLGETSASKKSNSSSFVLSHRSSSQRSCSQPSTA
V1R ag counter = agonists of human V1a receptor, primary screen, counter-screen for OXTR agonist project, fluorescence, CHO-V1R cells; actives 0.25% (n = 320,000); activation, % at 3 µM; Fluo-8 calcium fluorescence, agonist mode; 0% DMSO, 100% 3 nM vasopressin; AID 2797, 2010;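 active = activation above the mean activation of all tested compounds plus 3 SD, per screening run, cut at about 20% in these data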;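 also: signal is peak over basal fluorescence ratio across a 100 second FLIPR read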
OXTR potentiate = human OXTR potentiators, primary screen, fluorescence, CHO-OTR cells, Fluo-8 calcium | Oxytocin receptor (Homo sapiens), P30559 | Fluo-8 calcium fluorescence, potentiator mode; 0% = oxytocin EC15, 100% = EC100 | activation, % at 3 µM | actives 0.061% (n = 320,000);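 active = activation above that plate's cutoff, the mean activation of tested compounds plus 3 SD, cut at about 6.6% in these data, passing the limit was not always enough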
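Assay system: CHO-OTR cells, human receptor / Also added: oxytocin at about EC15, sub-maximal agonist stimulus / Dosing: single dose, 3.0 µM nominal final compound concentration / Incubation: 6 min pre-incubation, 100 s read / Technique: Fluo-8 calcium dye fluorescence / Read-out: % activation vs EC15 and EC100 oxytocin / Benchmarks: EC15 oxytocin low, 75 nM oxytocin high / Replicates: singlicate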
TAAR1 antagonist = human TAAR1 antagonists, primary screen, Fluo-8 calcium fluorescence, CHO RD-HGA16 cells; AID 624466, 2012; Trace amine-associated receptor 1 (Homo sapiens), Q96RJ0; actives 1.5% (n = 360,000); inhibition, % at 3 µM; antagonist;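 active = inhibition above a per-plate cutoff, the mean inhibition of test compounds on that plate plus 3 SD, cut at about 49% in these data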
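Test system – hTAAR1-expressing CHO RD-HGA16 cells, Gα16-coupled · Reagent – β-PEA at EC80 concentration, post-compound challenge · Compound dosing – 3 µM, single point · Timing – 140 s kinetic read after compound, 140 s after agonist · Detection – Fluo-8 intracellular calcium dye fluorescence, real-time kinetic reads · Control set – DMSO and EC80 PEA controls · Repeats – n of 1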
TAAR1 ag conf = human TAAR1 agonists, retest of hits, confirmation, Fluo-8 calcium fluorescence, CHO RD-HGA16 cells; shares compounds with TAAR1 ag; scaled: DMSO 0%, maximal phenethylamine 100%; activation, % at 3 µM; AID 651783, 2012; actives 82% (n = 2,400);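 active = activation above a cutoff set at the run's mean compound activation plus 3 SD, cut at about 39% in these data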
Ga16 ag counter = nonselective calcium mobilization agonists, CHO-Ga16 cells, counter-screen for hTAAR1 agonist project, cell-based, fluorescence, CHO-Ga16 parental line; shares compounds with TAAR1 ag; Fluo-8 calcium fluorescence; normalized to maximal ATP response, DMSO zero; activation, % at 3 µM; actives 50% (n = 2,400);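 active = activation above the run cutoff, the mean activation over all tested wells plus 3 SD, cut at about 12% in these data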
TAAR1 desensitize = TAAR1 desensitization by agonist hits, confirmation, counter-screen for TAAR1 agonist project, cell-based, fluorescence, tachyphylaxis; shares compounds with TAAR1 ag; CHO RD-HGA16 hTAAR1, Fluo-8 calcium, beta-PEA response inhibition; inhibition, % at 3 µM; actives 46% (n = 2,400); AID 651951, 2012;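 active = inhibition above the run cutoff, the mean inhibition of all test compounds plus 3 SD, cut at about 49% in these data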;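 also: beta-PEA stimulus applied at its EC80; loss of beta-PEA calcium signal after compound pretreatment read as receptor desensitization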
Ga16 nonsel ant = inhibition of ATP-evoked calcium response in CHO-Ga16 cells, counter-screen for TAAR1 agonist project, cell-based, fluorescence. AID 651952, 2012. inhibition, % at 3 µM. actives 39% (n = 2,400). shares compounds with TAAR1 ag. CHO-Ga16 ATP-induced calcium, Fluo-8 fluorescence;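 active = inhibition above the plate's mean compound inhibition plus 3 SD, computed per plate, cut at about 22% in these data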
Hits are given with their value; - = inactive; . = no result given.

SMILES	TAAR1 ag	OXTR agonist	V1R ag counter	OXTR potentiate	TAAR1 antagonist	TAAR1 ag conf	Ga16 ag counter	TAAR1 desensitize	Ga16 nonsel ant
O=C1CCCCC1C(Nc1ccc(Br)cc1)c1ccccc1 (configuration not stated)	-	-	-	-	-	.	.	.	.
Nc1[nH]c(C(=O)c2ccccc2)c(-c2ccccc2C(F)(F)F)c1C(=O)NCCc1cccs1	47.9	.	.	.	-	-	-	-	-
CCN1C(N(C)CCc2cccs2)=N[C@@H](c2ccccc2)C(C(=O)OC)=C1C	68	-	-	-	-	74	-	-	-
COC(=O)C1=C(C)N(Cc2ccc(C(F)(F)F)cc2)C(=NCc2ccc3c(c2)OCO3)NC1c1ccccc1 (configuration not stated)	-	.	.	.	-	.	.	.	.
COCCOC(=O)c1c(C)nc(SCC(=O)Nc2ccc(OC)cc2)c(C#N)c1-c1ccco1	-	-	-	-	-	.	.	.	.
C=CCN=C1NC(c2cccc(Cl)c2)C(C(=O)OC)=C(C)N1Cc1cccc(C(F)(F)F)c1 (configuration not stated)	67	.	.	.	81	-	27	56	51
C=CCN=C1NC(c2ccccc2C(F)(F)F)C(C(=O)OC)=C(C)N1Cc1ccccc1C(F)(F)F (configuration not stated)	-	.	.	.	-	.	.	.	.
COc1cc(CN2CCCC(C(=O)c3ccc(C(C)(C)C)cc3)C2)cc(OC)c1O (configuration not stated)	54	-	-	-	-	-	-	-	-
COc1cccc(N2CN(CCc3ccccc3)CNC2=S)c1	96	-	-	-	81	93	-	80	-
O=C(NCCc1ccccc1)c1cc(-c2ccco2)on1	47	-	-	-	-	44	-	-	-
Cc1ccc(C(=O)Nc2ccc(Br)cc2)cc1S(=O)(=O)Nc1ccccn1	66	-	-	-	-	-	-	-	-
Fc1ccccc1-c1nc(-c2ccc(-c3nn[nH]n3)cc2)no1	51	-	-	-	-	-	16	-	-
CCCCn1c(Nc2ccccc2)nc2ccccc21	45	-	-	-	-	-	-	-	-
O=C(Nc1ccc(F)cc1)C(CCc1ccccc1)N1CCN(C(=O)c2ccco2)CC1 (configuration not stated)	-	.	.	.	-	.	.	.	.
CCCN1CN(CCc2ccccc2)CNC1=S	.	-	-	-	.	.	-	.	-
Cc1ccc(S(=O)(=O)n2nc(OC(=O)c3c(F)cccc3Cl)cc2N)cc1	60	-	-	-	-	65	27	-	-

From PubChem BioAssay
